Data on four molecules can be found in ChEMBL document CHEMBL4715933, “Identification of Potent Reverse Indazole Inhibitors for HPK1” (ACS Med Chem Lett, 2021).

For series [1], the species on record is Homo sapiens. Kind of series: Selectivity ratio of IC50 for JAK1 (unknown origin) by ATP competitive binding assay to IC50 for N-terminal GST-tagged human recombinant HPK1 (1 to 346 residues ) expressed in baculovirus-infected Sf9 cells by HTRF lanthascreen binding assay. In short, it runs like this:
(§1)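 Ratio of off-target kinase IC50 (JAK1, JAK2 or CDK2) to HPK1 IC50. The off-target kinase assays were run at ATP approximately equal to Km(ATP). HPK1 IC50 came from the tracer-displacement assay with tracer at approximately Kd(tracer).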
A general note: Time-resolved FRET reads energy transfer from a long-lived donor to a nearby acceptor.

Series [2] in a line: Half life in Wistar Han rat at 0.5 mg/kg, iv or 0.5 mg/kg, po. It is filed as ADME, organism-based. The conditions noted are these: in vivo. In short, it runs like this:
(§2)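 Male Wistar Han rats given 0.5 mg/kg intravenously and 0.5 mg/kg orally, both as solutions in DMSO/PEG400/H2O. Plasma clearance, volume of distribution, half-life and oral bioavailability determined. Unbound parameters correct for plasma protein binding.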

Series [3] deals with T1, Mitogen-activated protein kinase kinase kinase kinase 1 (Homo sapiens, UniProt Q92918). Kind of series: Inhibition of HPK1 in human PBMC assessed as inhibition of SLP76 phosphorylation by ELISA. In outline:
(§3)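 Target-engagement assay in human peripheral blood mononuclear cells with ELISA readout of SLP76 phosphorylation. Total-cell IC50 reported. Unbound IC50 obtained by correcting for compound binding to the 10% FBS present in the assay medium.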
A general note: In an ELISA, binding on a coated surface is turned into a signal by an enzyme label.
Target sequence in this assay (Q92918 whole entry): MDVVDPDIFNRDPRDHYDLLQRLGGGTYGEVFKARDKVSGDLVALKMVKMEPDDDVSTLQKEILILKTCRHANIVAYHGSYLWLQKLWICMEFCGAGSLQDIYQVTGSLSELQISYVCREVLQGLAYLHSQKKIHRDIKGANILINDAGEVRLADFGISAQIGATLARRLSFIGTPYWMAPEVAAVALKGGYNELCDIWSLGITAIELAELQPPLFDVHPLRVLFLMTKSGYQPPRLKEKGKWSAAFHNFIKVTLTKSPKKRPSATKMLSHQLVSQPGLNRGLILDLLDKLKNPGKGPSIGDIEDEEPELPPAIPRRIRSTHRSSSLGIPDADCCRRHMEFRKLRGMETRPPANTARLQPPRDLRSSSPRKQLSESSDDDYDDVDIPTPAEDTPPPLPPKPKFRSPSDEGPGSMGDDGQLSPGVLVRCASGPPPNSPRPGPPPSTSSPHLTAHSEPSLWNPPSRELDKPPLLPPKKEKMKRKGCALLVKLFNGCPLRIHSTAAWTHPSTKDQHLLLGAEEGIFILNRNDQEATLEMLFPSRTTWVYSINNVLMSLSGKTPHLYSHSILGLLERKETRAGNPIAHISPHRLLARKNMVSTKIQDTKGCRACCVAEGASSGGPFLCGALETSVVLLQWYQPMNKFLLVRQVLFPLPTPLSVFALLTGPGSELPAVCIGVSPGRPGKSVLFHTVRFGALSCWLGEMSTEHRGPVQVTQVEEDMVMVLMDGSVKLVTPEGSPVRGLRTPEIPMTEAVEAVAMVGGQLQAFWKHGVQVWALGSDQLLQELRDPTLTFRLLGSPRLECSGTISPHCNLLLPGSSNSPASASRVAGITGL

In series [4] the target is T1, Mitogen-activated protein kinase kinase kinase kinase 1. As to the kind of experiment: Inhibition of HPK1 in human PBMC assessed as unbound concentration required for inhibition of SLP76 phosphorylation by ELISA corrected to binding to 10% FBS. In short, it runs like this:
as §3
Target sequence in this assay (Q92918 whole entry, looked up): as the sequence (Q92918 whole entry) above

Series [5] can be described thus: Apparent permeability of compound in dog MDCKII cells. The settings on record: MDCK. It is filed as ADME, cell-based, Canis lupus familiaris, MDCK-II.
Series [6] is described as follows: Total Plasma clearance in Wistar Han rat at 0.5 mg/kg, iv or 0.5 mg/kg, po. It is filed as ADME, organism-based. In short, it runs like this:
as §2

A short description of series [7]: Volume of distribution in Wistar Han rat at 0.5 mg/kg, iv or 0.5 mg/kg, po. It is filed as ADME, organism-based. The settings on record: in vivo. In outline:
as §2

Series [8] is described as follows: Oral bioavailability in Wistar Han rat at 0.5 mg/kg. It is filed as ADME, organism-based. The settings on record: in vivo. In short, it runs like this: as §2
The target of series [9] is T1, Mitogen-activated protein kinase kinase kinase kinase 1. Kind of series: Displacement of Tracer 222 from N-terminal GST-tagged human recombinant HPK1 (1 to 346 residues ) expressed in baculovirus-infected Sf9 cells incubated for 1 hr by HTRF lanthascreen binding assay. In short, it runs like this: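 Binding (tracer-displacement) format run with tracer at a concentration approximately equal to its Kd; IC50 derived from displacement.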
Target sequence in this assay (Q92918 whole entry): as above

The species named for series [10] is Homo sapiens. As to the kind of experiment: Selectivity ratio of IC50 for CDK2 (unknown origin) by ATP competitive binding assay to IC50 for N-terminal GST-tagged human recombinant HPK1 (1 to 346 residues ) expressed in baculovirus-infected Sf9 cells by HTRF lanthascreen binding assay. In outline: as §1
For series [11], the species on record is Homo sapiens. As to the kind of experiment: Selectivity ratio of IC50 for JAK2 (unknown origin) by ATP competitive binding assay to IC50 for N-terminal GST-tagged human recombinant HPK1 (1 to 346 residues ) expressed in baculovirus-infected Sf9 cells by HTRF lanthascreen binding assay. In short, it runs like this:
as §1

Series [12] can be described thus: Unbound clearance in Wistar Han rat at 0.5 mg/kg, iv or 0.5 mg/kg, po. The conditions noted are these: in vivo. It is filed as ADME, organism-based. In short, it runs like this:
as §2

Series [13] can be described thus: Unbound volume of distribution in Wistar Han rat at 0.5 mg/kg, iv or 0.5 mg/kg, po. It is filed as ADME, organism-based. The conditions noted are these: in vivo. In short, it runs like this:
as §2

Series [14] can be described thus: Volume of distribution in Wistar Han rat at 0.1 mg/kg, iv. It is filed as ADME, organism-based. The conditions noted are these: in vivo. In short, it runs like this:
(§4)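 Male Wistar Han rats dosed intravenously at 0.1 mg/kg, given as a solution in DMSO/PEG400/H2O. Plasma PK parameters derived: total plasma clearance, volume of distribution, mean residence time and half-life. Unbound clearance accounts for plasma protein binding.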

The nature of series [15]: Mean residence time in Wistar Han rat at 2 mg/kg, iv. It is filed as ADME, organism-based. The conditions noted are these: in vivo. In short, it runs like this:
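Male Wistar Han rats received a single intravenous dose of 2 mg/kg, formulated as a solution in 30% captisol/70% water. Mean residence time derived from plasma concentration–time data.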

A short description of series [16]: Total Plasma clearance in Wistar Han rat at 0.1 mg/kg, iv. It is filed as ADME, organism-based. In short, it runs like this:
as §4

A short description of series [17]: Unbound clearance in Wistar Han rat at 0.1 mg/kg, iv. It is filed as ADME, organism-based. The settings on record: in vivo. In short, it runs like this: as §4
Series [18] can be described thus: Half life in Wistar Han rat at 0.1 mg/kg, iv. It is filed as ADME, organism-based. The conditions noted are these: in vivo. In short, it runs like this:
as §4

Bounds are passed on as bounds.

Regarding `COc1cccc(F)c1-c1cc2c(cn1)cnn2-c1cccc(N2C[C@@H]3C[C@H]2CN3C)n1`, the Ratio IC50 amounted to 5190 in the series filed under Homo sapiens [1], 61 in the series listed under Homo sapiens [10] and 599 in the series filed under Homo sapiens [11]. The half-life (in general, how long it takes for the measured level to halve) in series [2] is 1.8 h. In addition, the figures for the IC50 in series [3] and in series [9] were 4300 nM and 1.9 nM, respectively. In addition, in series [4], the fIC50 amounted to 1.1 µM. In addition, the Papp – broadly, a coefficient for how fast a substance crosses the barrier – in [5] is 34 ×10⁻⁶ cm/s. Further, the clearance in series [6] is 4.2 mL/min/kg. In [7], this molecule gave a Vd of 0.5 L/kg. In addition, the bioavailability – broadly, the share of a dose that reaches the circulation, judged against a reference dose that is usually intravenous – in series [8] is more than 100%. The CL free in series [12] turned out to be 2962 mL/min/kg.

As to `COc1cccc(F)c1-c1cc2c(cn1)cnn2-c1cccc(N2CC3CCC(C2)N3C)n1`, the Ratio IC50 in the series filed under Homo sapiens [1] is 8960; in the series filed under Homo sapiens [10], 61; in the series filed under Homo sapiens [11] it was 1450. Moreover, the half-life in series [2] is 2.1 h. In series [13], this molecule returned a Vdu of 143 L/kg. The results for the IC50 in series [3] and in series [9] were 4000 nM and 1.1 nM, respectively. The fIC50 in series [4] turned out to be 0.3 µM. In addition, the Papp in [5] was determined as 26 ×10⁻⁶ cm/s. The same molecule yielded a clearance in [6] of 19 mL/min/kg. In series [7], this molecule had a Vd of 2.3 L/kg. Besides, the bioavailability in series [8] amounted to 67%. The molecule also returned a CL free in series [12] of 1197 mL/min/kg.

Consider `COc1ccncc1-c1ccc2cnn(-c3ccnc(N4CCOCC4)c3)c2c1`, for which the Ratio IC50 in the series filed under Homo sapiens [1] and in the series filed under Homo sapiens [11] was 4 throughout. In series [14], this molecule returned a Vd of 2.1 L/kg. The MRT (commonly the average time that molecules of a dose stay in the body) in series [15] stood at 1.2 h. The IC50 (commonly the concentration at which inhibition is half-maximal) in series [9] is 2200 nM. Besides, the clearance in series [16] came out at 31 mL/min/kg.

As for `COc1cccc(F)c1-c1cc2c(cn1)cnn2-c1cccc(N2CCN(C)CC2)n1`, the Ratio IC50 in the series listed under Homo sapiens [1] came out at 751; in the series filed under Homo sapiens [10] it was 44; in the series filed under Homo sapiens [11], 135. The Vd in series [14] was 1.1 L/kg. The IC50 came out at 8000 nM in series [3] and 2.6 nM in series [9]. Further, the fIC50 in [4] is 0.6 µM. Moreover, the Papp in [5] turned out to be 28 ×10⁻⁶ cm/s. The molecule also registered a CL free in [17] of 2171 mL/min/kg. The molecule also gave a half-life in [18] of 2.3 h. Moreover, the clearance in [16] was found to be 9.4 mL/min/kg.
